Measured values reported in ChEMBL document CHEMBL4020814, “Synthesis, Binding Mode, and Antihyperglycemic Activity of Potent and Selective (5-Imidazol-2-yl-4-phenylpyrimidin-2-yl)[2-(2-pyridylamino)ethyl]amine Inhibitors of Glycogen Synthase Kinase 3” (J Med Chem, 2017).
Activity calls are given as the source filed them. The calls are words filed in the database; no cut-off is given here.

Experiments:
Mus musculus [1] = test: Antidiabetic activity in diabetic db/db mouse assessed as reduction in plasma glucose AUC administered orally at 4.5 and 0.5 hrs prior to oral glucose challenge by oral glucose tolerance test; format: functional
How it was run: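 db/db mice, 6–8 per group, fasted ~6 h, dosed orally at 30 mg/kg at −4.5 and −0.5 h before oral glucose challenge. Efficacy is the percent reduction in plasma glucose AUC versus untreated animals. Vehicle was 15% captisol, 1% CMC or pH-adjusted water.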

[2] = Inhibition of GSK3 expressed in CHO-IR cells expressing human insulin receptor assessed as glycogen synthase activation after 30 mins by filter paper assay; format: cell-based, Cavia porcellus
Rattus norvegicus [3] = test: Antihyperglycemic activity in diabetic ZDF fa/fa rat assessed as plasma glucose levels at 30 mg/kg, po administered as single dose measured after 60 mins (reference value: 500 to 550 mg/dl); format: functional
How it was run: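 Twelve-week-old male ZDF (fa/fa) rats with fasted basal glucose of 500–550 mg/dL, food removed 3–4 h before dosing. A single oral dose was given with vehicle 15% captisol. Plasma glucose and insulin were measured from serial tail-snip bleeds, n = 8/group, mean ± SEM.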

Mus musculus [4] = species on record: Mus musculus; test: Antidiabetic activity in streptozotocin-treated mouse fed with high fat diet assessed as reduction in post-challenge glucose AUC; format: functional; design: scale not given: the % may be the effect or the level left
How it was run: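 Mice on a high-fat diet with intermittent streptozotocin were dosed orally at −4.5 and −0.5 h before oral glucose challenge. Post-challenge glucose AUC and insulin were measured.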

[5] = Inhibition of human phosphatidylinositol (PI) 3-kinase using PI as substrate after 1 hr by scintillation counting method
Mus musculus [6] = test: Antiobesity activity in diabetic […] mouse assessed as improvement in glucose tolerance administered at 30 mg/kg, po measured post glucose challenge by oral glucose tolerance test relative to control; format: functional, organism-based
How it was run: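 ob/ob mice aged 9–10 weeks, 6–8 per group, given an oral glucose tolerance test with oral dosing at −4.5 and −0.5 h (vehicle captisol). Plasma glucose and insulin were measured after the glucose challenge. Values are mean ± SEM.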

[7] = Inhibition of human phosphodiesterase 3 using cAMP substrate after 20 mins by scintillation counting
Mus musculus [8] = test: Antiobesity activity in diabetic […] mouse assessed as improvement in glucose tolerance administered at 30 mg/kg, po measured post glucose challenge and measured after 20 hrs post compound dose by oral glucose tolerance test relative to control; format: functional, organism-based
Rattus norvegicus [9] = test: Antidiabetic activity in 12 weeks old obese ZDF fa/fa rat assessed as increase in plasma glucose disposal at 30 mg/kg dosed at 4.5 and 0.5 hrs prior to oral glucose challenge by oral glucose tolerance test; format: functional, organism-based
[10] = Inhibition of human DNA-dependent protein kinase using PI as substrate after 1 hr by scintillation counting method
[11] = Inhibition of human GSK3 using biotin-CREB peptide substrate after 1 hr by scintillation counting method
Rattus norvegicus [12] = test: Antihyperglycemic activity in diabetic ZDF fa/fa rat assessed as plasma glucose levels at 5 mg/kg, iv prime dose with continuous infusion at 64 ug/kg/min for 4 days (reference value: 223 +/- 18 mg/dL); format: functional
Rattus norvegicus [13] = test: Antidiabetic activity in diabetic ZDF fa/fa rat assessed as reduction in plasma glucose AUC at 8 mg/kg administered 4.5 and 0.5 hrs prior to oral glucose challenge by oral glucose tolerance test; format: functional; design: scale not given: the % may be the effect or the level left
How it was run: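 Obese 10-week-old ZDF (fa/fa) rats, n = 8/group, fasted overnight, given 8 mg/kg orally at 4.5 and 0.5 h before oral glucose challenge. Efficacy is the percent reduction in plasma glucose AUC versus untreated animals. Formulations were 15% captisol, 1% CMC or water with pH adjusted.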

[14] = Inhibition of rat AMP kinase using SAMS peptide substrate in the presence of AMP after 1 hr by scintillation counting method
How it was run: (§1)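 Kinase buffer: 50 mmol/L Tris-HCl pH 7.5, 10 mmol/L MgCl2, 1 mmol/L EGTA, 1 mmol/L DTT, 25 mmol/L β-glycerophosphate, 1 mmol/L NaF, 0.01% BSA. It contained kinase, peptide substrate and activators. Compound was added in DMSO with 1 μmol/L final ATP. PKC-ζ, AMPK and pdk1 were commercial enzymes.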

[15] = molecular target: T1, Serine/threonine-protein kinase Chk1 (Homo sapiens, UniProt O14757); test: Inhibition of human CHK1 using biotin-CDC25 peptide substrate after 1 hr by scintillation counting method
T1 sequence (O14757 whole entry): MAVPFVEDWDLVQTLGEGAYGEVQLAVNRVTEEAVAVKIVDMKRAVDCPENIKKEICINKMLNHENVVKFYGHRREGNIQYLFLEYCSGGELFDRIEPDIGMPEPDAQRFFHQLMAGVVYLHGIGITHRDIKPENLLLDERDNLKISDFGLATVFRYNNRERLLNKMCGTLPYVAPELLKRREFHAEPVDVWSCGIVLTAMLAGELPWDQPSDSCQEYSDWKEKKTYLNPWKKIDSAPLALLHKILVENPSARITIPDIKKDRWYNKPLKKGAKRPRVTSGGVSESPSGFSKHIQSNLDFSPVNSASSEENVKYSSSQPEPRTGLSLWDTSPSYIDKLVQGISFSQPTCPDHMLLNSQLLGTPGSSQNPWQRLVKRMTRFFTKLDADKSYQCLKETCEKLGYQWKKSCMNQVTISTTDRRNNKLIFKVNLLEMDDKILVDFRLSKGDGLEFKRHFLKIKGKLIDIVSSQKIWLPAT

[16] = molecular target: Glycogen synthase kinase-3 alpha (Homo sapiens, UniProt P49840); test: Inhibition of human GSK3alpha using biotin-CREB peptide substrate after 1 hr by scintillation counting method
[17] = molecular target: Mitogen-activated protein kinase 1 (Homo sapiens, UniProt P28482); test: Inhibition of human ERK2 using myelin basic protein substrate after 1 hr by scintillation counting method
[18] = molecular target: RAC-alpha serine/threonine-protein kinase (Homo sapiens, UniProt P31749); test: Inhibition of human AKT1/PKB using phospho-AKT peptide substrate after 1 hr by scintillation counting method
Sequence of RAC-alpha serine/threonine-protein kinase (P31749 whole entry): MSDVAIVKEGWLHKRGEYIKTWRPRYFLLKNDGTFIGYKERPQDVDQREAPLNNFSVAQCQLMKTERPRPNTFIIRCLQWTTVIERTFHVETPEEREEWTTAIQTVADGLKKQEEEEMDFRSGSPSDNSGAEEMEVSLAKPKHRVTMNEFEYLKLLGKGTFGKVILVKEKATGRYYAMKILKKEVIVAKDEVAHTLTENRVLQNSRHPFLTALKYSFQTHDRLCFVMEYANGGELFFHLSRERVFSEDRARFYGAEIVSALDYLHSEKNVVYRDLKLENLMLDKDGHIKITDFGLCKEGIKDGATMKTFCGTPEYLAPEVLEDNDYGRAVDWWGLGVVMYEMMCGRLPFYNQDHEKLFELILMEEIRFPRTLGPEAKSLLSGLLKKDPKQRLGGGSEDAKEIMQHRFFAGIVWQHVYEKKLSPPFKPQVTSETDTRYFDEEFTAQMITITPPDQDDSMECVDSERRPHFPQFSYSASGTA

[19] = molecular target: Vascular endothelial growth factor receptor 1 (Homo sapiens, UniProt P17948)
Sequence of Vascular endothelial growth factor receptor 1 (P17948 whole entry): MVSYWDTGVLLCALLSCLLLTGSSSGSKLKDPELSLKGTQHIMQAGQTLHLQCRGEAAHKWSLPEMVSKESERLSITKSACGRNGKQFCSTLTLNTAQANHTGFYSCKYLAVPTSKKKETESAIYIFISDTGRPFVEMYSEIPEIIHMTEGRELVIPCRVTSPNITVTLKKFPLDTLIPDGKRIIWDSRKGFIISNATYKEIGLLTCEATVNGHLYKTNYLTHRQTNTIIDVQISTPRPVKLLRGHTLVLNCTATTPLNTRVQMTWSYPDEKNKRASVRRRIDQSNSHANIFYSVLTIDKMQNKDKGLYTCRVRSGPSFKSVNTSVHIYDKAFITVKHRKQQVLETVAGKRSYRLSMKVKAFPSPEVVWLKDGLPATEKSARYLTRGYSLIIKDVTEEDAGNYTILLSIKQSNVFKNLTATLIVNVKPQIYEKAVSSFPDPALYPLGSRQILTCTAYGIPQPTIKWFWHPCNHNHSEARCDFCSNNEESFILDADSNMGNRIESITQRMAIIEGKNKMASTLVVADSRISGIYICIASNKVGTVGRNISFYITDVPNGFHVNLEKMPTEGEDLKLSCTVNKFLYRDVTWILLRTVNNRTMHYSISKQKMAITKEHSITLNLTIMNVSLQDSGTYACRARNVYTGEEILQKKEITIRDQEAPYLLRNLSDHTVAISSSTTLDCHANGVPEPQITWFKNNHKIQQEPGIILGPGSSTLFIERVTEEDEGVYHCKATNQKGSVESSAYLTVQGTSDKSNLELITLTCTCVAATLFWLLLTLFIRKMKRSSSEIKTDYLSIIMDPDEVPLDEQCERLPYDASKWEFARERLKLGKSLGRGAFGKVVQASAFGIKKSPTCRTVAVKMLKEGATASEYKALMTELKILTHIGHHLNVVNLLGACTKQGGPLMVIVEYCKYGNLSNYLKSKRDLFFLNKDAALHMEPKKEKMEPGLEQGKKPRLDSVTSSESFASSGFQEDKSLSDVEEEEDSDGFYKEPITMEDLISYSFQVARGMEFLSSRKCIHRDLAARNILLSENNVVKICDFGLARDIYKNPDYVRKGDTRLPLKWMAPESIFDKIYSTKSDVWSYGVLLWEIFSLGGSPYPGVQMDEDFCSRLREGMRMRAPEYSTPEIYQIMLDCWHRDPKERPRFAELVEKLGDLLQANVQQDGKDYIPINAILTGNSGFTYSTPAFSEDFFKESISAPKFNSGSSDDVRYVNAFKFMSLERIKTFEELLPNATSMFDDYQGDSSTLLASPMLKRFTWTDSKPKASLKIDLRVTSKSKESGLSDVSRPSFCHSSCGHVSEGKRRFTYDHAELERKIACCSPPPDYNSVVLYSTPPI

[20] = Half life in diabetic ZDF fa/fa rat at 8 mg/kg administered 4.5 and 0.5 hrs prior to oral glucose challenge; format: ADME, organism-based; details: in vivo
[21] = molecular target: Vascular endothelial growth factor receptor 2 (Homo sapiens, UniProt P35968)
Sequence of Vascular endothelial growth factor receptor 2 (P35968 whole entry): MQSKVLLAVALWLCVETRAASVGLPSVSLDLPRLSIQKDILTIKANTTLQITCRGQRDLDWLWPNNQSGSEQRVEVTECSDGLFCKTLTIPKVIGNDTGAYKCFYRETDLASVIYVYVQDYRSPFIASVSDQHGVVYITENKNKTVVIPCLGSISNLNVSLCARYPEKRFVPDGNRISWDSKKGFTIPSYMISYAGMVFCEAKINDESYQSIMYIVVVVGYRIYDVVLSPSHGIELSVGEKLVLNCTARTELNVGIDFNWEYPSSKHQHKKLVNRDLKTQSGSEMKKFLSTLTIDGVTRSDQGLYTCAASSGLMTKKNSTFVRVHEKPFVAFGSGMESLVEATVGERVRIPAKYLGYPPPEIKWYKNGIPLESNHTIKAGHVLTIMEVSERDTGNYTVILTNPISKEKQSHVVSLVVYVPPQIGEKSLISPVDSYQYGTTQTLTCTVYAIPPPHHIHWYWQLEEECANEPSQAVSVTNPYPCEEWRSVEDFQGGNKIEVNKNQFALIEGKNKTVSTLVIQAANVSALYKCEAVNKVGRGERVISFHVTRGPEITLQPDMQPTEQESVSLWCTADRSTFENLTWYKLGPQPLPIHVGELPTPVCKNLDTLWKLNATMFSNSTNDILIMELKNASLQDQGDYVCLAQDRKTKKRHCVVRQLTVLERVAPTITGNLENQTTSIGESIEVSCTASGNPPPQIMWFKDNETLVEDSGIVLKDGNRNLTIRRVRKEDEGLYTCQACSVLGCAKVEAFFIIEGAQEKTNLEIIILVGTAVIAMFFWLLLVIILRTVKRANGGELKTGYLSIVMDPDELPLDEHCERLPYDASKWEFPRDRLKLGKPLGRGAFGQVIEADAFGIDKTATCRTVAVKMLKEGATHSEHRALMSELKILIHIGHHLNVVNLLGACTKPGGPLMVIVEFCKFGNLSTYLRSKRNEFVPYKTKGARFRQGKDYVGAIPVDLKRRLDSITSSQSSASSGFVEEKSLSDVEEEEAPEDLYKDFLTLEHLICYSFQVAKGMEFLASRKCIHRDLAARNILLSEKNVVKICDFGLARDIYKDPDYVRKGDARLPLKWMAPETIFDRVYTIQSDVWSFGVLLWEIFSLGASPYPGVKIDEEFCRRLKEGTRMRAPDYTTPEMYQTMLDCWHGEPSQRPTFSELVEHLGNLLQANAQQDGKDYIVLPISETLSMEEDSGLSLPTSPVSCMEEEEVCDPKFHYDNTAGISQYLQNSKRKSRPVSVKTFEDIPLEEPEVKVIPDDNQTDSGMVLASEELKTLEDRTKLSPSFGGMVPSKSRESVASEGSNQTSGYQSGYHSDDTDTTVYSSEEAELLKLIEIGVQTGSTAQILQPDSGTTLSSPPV

[22] = molecular target: T2, 3-phosphoinositide-dependent protein kinase 1 (Homo sapiens, UniProt O15530); test: Inhibition of human PDK1 using unactivated AKT substrate in presence of COPC, DOPS and PIP3 activators after 1 hr by scintillation counting method; how it was run: as §1
T2 sequence (O15530 whole entry): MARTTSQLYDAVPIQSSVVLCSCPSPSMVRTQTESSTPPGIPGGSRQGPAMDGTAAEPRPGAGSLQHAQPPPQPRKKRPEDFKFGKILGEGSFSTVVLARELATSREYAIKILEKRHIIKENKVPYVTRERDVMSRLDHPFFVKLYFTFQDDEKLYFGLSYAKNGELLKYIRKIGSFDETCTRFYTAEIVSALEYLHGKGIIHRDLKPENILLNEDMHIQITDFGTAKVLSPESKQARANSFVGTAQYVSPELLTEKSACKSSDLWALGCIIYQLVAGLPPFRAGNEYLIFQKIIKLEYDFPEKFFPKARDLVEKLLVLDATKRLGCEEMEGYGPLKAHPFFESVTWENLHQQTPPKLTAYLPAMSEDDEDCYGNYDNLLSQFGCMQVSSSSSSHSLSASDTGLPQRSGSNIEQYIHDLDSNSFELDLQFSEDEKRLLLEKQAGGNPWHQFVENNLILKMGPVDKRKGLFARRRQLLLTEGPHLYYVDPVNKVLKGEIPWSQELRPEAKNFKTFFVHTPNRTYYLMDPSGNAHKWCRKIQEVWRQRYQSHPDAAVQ

[23] = molecular target: Glycogen synthase kinase-3 beta (Homo sapiens, UniProt P49841); test: Inhibition of human GSK3beta using biotin-CREB peptide substrate after 1 hr by scintillation counting method
Sequence of Glycogen synthase kinase-3 beta (P49841 whole entry): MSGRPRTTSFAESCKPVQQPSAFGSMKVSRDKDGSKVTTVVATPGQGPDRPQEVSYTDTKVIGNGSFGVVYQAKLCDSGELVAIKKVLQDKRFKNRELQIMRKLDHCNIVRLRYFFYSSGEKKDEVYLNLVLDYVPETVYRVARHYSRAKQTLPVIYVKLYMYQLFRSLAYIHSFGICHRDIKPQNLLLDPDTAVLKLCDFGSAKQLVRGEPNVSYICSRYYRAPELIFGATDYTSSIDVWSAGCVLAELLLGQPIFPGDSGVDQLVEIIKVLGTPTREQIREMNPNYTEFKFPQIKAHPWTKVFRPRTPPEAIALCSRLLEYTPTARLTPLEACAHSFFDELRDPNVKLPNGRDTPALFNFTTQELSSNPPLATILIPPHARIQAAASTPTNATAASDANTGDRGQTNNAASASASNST

[24] = Oral bioavailability in diabetic ZDF fa/fa rat at 8 mg/kg administered 4.5 and 0.5 hrs prior to oral glucose challenge; format: ADME, organism-based; details: in vivo
[25] = Plasma concentration in diabetic db/db mouse at 30 mg/kg administered at 4.5 and 0.5 hrs prior to oral glucose challenge measured 20 mins post second dose
[26] = Stability in rat liver microsomes assessed as half life; format: ADME, microsome
[27] = molecular target: T3, Protein kinase C zeta type (Homo sapiens, UniProt Q05513); test: Inhibition of human PKCzeta using biotin-PKC-86 peptide substrate after 30 mins in the presence of phosphatidylserine and diacylglycerol activators by scintillation counting; how it was run: as §1
T3 sequence (Q05513 whole entry): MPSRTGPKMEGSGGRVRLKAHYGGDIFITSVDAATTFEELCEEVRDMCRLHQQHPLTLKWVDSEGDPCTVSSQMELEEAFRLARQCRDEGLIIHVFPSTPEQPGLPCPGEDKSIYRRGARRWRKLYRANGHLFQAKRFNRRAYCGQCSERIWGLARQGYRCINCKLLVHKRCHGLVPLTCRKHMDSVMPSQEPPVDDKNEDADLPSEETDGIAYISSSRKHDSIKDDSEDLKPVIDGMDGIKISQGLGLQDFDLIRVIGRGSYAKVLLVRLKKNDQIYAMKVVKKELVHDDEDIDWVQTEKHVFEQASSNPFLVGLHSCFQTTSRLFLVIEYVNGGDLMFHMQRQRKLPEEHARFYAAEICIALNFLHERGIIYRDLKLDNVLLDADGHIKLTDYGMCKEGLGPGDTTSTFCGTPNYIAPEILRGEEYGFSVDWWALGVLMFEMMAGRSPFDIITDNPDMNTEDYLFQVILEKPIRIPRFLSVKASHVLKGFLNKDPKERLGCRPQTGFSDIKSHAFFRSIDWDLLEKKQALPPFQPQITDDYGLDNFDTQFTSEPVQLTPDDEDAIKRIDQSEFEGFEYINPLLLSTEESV

[28] = molecular target: Fibroblast growth factor receptor 1 (Homo sapiens, UniProt P11362)
Sequence of Fibroblast growth factor receptor 1 (P11362 whole entry): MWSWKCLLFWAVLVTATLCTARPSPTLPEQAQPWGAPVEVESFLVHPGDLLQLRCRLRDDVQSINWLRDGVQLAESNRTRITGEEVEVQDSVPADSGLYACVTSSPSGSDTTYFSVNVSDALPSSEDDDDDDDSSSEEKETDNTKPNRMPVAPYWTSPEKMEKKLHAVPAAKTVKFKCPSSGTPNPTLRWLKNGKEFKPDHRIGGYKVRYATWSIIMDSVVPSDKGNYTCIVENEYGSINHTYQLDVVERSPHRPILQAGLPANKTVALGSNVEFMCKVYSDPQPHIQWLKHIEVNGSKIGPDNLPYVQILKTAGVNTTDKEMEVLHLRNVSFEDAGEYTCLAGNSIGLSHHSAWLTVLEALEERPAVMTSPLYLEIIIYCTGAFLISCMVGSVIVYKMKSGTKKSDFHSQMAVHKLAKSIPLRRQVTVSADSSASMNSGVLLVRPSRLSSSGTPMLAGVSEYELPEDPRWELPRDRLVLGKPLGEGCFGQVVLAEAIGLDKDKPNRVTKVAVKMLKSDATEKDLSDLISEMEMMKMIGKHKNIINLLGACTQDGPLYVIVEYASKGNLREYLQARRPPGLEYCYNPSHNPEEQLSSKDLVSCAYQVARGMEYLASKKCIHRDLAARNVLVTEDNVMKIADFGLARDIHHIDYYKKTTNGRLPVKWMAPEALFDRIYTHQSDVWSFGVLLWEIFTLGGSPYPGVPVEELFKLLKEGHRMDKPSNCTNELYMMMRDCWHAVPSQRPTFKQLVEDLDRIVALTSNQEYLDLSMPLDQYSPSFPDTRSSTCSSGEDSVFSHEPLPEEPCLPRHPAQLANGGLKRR

[29] = molecular target: Insulin-like growth factor 1 receptor (Homo sapiens, UniProt P08069)
[30] = molecular target: Casein kinase I isoform epsilon (Homo sapiens, UniProt P49674); test: Inhibition of human CK1epsilon using biotin peptide substrate after 1 hr by scintillation counting method
Sequence of Casein kinase I isoform epsilon (P49674 whole entry, canonical isoform): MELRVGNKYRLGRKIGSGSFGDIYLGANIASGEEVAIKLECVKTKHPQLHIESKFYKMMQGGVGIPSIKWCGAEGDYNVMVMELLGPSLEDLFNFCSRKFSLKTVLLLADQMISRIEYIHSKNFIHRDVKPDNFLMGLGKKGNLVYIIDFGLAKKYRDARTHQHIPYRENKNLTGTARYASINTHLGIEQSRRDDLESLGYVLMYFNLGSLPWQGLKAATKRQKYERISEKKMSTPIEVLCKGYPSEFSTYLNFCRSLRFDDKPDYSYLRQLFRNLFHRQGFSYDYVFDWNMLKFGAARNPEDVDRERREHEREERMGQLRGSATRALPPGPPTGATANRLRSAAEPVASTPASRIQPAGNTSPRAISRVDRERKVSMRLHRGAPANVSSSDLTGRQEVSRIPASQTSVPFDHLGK

[31] = molecular target: Cyclin-dependent kinase 1 (Homo sapiens, UniProt P06493); test: Inhibition of human CDC2 using biotin histone H1 peptide substrate after 1 hr by scintillation counting method
Angiopoietin-1 receptor = Angiopoietin-1 receptor (Homo sapiens, UniProt Q02763)
[32] = Stability in dog liver microsomes assessed as half life; format: ADME, Canis lupus familiaris, microsome
[33] = Inhibition of GSK3 in Sprague-Dawley rat primary hepatocytes assessed as assessed as glycogen synthase activation after 30 mins
Insulin receptor = Insulin receptor (Homo sapiens, UniProt P06213); test: Inhibition of human insulin receptor tyrosine kinase after 1 hr by scintillation counting method

Row | EC50 [2] [µM] | IC50 [5] [µM] | IC50 [10] [µM] | IC50 [11] [µM] | IC50 [14] [µM] | SMILES | Activity (Rattus norvegicus [13]) [%] | IC50 [15] [µM] | IC50 [16] [µM] | IC50 [17] [µM] | IC50 [18] [µM] | IC50 [19] [µM] | IC50 [21] [µM] | IC50 [23] [µM] | IC50 [28] [µM] | IC50 [29] [µM] | IC50 [30] [µM] | IC50 [31] [µM] | IC50 (Angiopoietin-1 receptor) [µM] | other results
1 | 0.77 | > 10 | > 10 | 0.005 | > 10 | Cc1cnc(-c2cnc(NCCNc3ccc(C#N)cn3)nc2-c2ccc(Cl)cc2Cl)[nH]1 [LADUVIGLUSIB] | 38 | – | – | – | – | – | – | – | – | – | – | – | – | Activity (Mus musculus [1]): Dose-dependent effect; Activity (Rattus norvegicus [3]): >=150 mg/dl; Activity (Mus musculus [4]): 53%; Activity (Mus musculus [6]): Active; Ki [7]: 8.3 µM; Activity (Mus musculus [8]): Active; Activity (Rattus norvegicus [9]): Active; Activity (Rattus norvegicus [12]): 116 mg/dL
2 | 0.26 | > 5 | > 10 | 0.001 | > 10 | Nc1nc(NCCNc2ncc(-c3ncc[nH]3)c(-c3ccc(Cl)cc3Cl)n2)ccc1[N+](=O)[O-] | 29 | > 10 | 0.0271 | > 10 | > 10 | > 5 | > 5 | 0.0006 | > 5 | > 10 | > 10 | > 10 | > 25 | half-life [20]: 46 min; IC50 [22]: > 10 µM; bioavailability [24]: 6%; concentration at 20 min ([25]; plasma): 19000 ng/mL; half-life [26]: > 30 min; IC50 [27]: > 10 µM; half-life [32]: > 30 min

Row | SMILES | EC50 [2] [µM] | IC50 [5] [µM] | IC50 [10] [µM] | IC50 [11] [µM] | IC50 [14] [µM] | Activity (Rattus norvegicus [13]) [%] | IC50 [15] [µM] | IC50 [16] [µM] | IC50 [17] [µM] | IC50 [18] [µM] | IC50 [19] [µM] | IC50 [21] [µM] | IC50 [23] [µM] | IC50 [28] [µM] | IC50 [29] [µM] | IC50 [30] [µM] | IC50 [31] [µM] | IC50 (Angiopoietin-1 receptor) [µM] | other results
3 | Nc1nc(NCCNc2ncc(-n3ccnc3)c(-c3ccc(Cl)cc3Cl)n2)ccc1[N+](=O)[O-] | 0.08 | > 5 | > 10 | 0.001 | – | – | > 10 | 0.007 | > 10 | > 5 | > 5 | > 2 | 0.0006 | > 1 | > 2 | > 5 | 4 | > 5 | EC50 [33]: 0.1 µM; concentration at 20 min ([25]; in vivo): 7000 ng/mL; IC50 (Insulin receptor): > 2 µM
